Assay results pooled from the literature.
Protocols differ between the studies behind these lines.
Target: Serine/threonine-protein kinase LATS1 (LATS1, Homo sapiens, UniProt O95835)
One construct used (O95835 1-1130): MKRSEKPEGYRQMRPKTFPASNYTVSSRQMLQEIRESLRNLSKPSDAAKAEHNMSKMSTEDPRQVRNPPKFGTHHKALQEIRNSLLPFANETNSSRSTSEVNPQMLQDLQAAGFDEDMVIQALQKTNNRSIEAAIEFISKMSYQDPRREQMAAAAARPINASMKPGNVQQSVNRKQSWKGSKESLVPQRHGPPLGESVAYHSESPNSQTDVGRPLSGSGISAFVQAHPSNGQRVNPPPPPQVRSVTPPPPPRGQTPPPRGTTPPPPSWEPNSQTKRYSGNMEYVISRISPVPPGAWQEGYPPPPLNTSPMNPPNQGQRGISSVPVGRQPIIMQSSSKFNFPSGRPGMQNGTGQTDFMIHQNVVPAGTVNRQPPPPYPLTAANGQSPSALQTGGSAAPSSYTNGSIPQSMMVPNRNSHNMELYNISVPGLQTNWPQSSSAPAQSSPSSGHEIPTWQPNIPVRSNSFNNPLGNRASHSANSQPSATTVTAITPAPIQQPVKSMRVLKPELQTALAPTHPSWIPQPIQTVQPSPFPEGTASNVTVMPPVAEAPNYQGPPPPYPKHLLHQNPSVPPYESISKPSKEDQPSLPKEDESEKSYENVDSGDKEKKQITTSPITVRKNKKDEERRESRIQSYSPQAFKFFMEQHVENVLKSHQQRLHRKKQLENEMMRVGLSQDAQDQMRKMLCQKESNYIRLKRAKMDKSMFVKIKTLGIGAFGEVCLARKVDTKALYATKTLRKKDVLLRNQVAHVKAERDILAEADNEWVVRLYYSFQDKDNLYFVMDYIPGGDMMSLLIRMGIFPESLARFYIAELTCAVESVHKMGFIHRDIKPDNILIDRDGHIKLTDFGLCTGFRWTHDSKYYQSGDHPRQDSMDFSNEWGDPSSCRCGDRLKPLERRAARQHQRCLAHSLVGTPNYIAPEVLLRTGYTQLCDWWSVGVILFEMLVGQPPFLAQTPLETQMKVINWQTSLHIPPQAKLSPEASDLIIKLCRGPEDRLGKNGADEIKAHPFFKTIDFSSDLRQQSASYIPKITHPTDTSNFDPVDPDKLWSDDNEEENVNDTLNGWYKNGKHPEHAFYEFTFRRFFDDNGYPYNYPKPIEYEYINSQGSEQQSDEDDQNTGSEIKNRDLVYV

With `CCCCC(=O)Nc1ccc(-c2ccc3ncn(CCC)c(=O)c3c2)cn1` the remaining binding was 86% (binding, competition with immobilised ligand; 0.5 µM).
With `C=CC(=O)N1CCC([C@@H]2CCNc3c(C(N)=O)c(-c4ccc(Oc5ccccc5)cc4)nn32)CC1` the inhibition was 0% (enzyme activity, inhibitor; 1 µM).
`Cc1cc(-c2ccnc3[nH]cc(F)c23)cc(F)c1[C@@]1(O)[C@H](C)CN(C2CCS(=O)(=O)CC2)C[C@@H]1C` has a residence time of 9.1 min (binding, TR-FRET).
With `CC#CC(=O)N1CCC[C@H]1c1nc(-c2ccc(C(=O)Nc3ccccn3)cc2)c2c(N)nccn12` the inhibition was 7% (enzyme activity, inhibitor; 1 µM).
The remaining signal of `C[C@H]1CC[C@H](n2c3cnccc3c3cnc(Nc4ccc5c(n4)CCN(C(=O)CO)C5)nc32)CC1` is reported as 47% (cell-free assay; 1 µM).
With `Cc1cc(-c2ccnc3[nH]cc(F)c23)cc(F)c1[C@@]1(O)[C@H](C)CN(C(=O)CN)C[C@@H]1C` the residence time was 7.3 min (binding, TR-FRET).
`CN1CCN(C(=O)c2ccc(NC(=O)Nc3ccc(N(C)c4ccnc(Nc5ccc(CS(C)(=O)=O)cc5)n4)cc3)cc2)CC1` gave a remaining binding of 68% (binding; 1 µM).
`C1=C/COCc2cc(ccc2OCCN2CCCC2)Nc2nccc(n2)-c2cccc(c2)COC/1` gave a remaining binding of 100% (binding; 0.1 µM).
